Test results from ChEMBL document CHEMBL1789904, “Imaging of Plasmodium liver stages to drive next-generation antimalarial drug discovery” (Science, 2011).

Test system: Plasmodium yoelii
Assay: NOVARTIS: Antimalarial liver stage activity measured as reduction in Plasmodium yoelii schizont area in HepG2-A16-CD81 cells by immuno-fluorescence, and median schizont size at 10uM compound concentration
Assay type: functional, organism-based
Settings: for IC50: Plasmodium yoelii, HepG2-A16-CD81
Method in brief: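 Host and parasite nuclei stained with Hoechst 33342, parasites with αPyHSP70 antibody; 25 images per well by high-content imaging; median parasite (schizont) area measured by automated image analysis, ~50 schizonts per experiment, two or more independent experiments.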

Structure (SMILES)	Schizont size [um]	IC50 [nM]
O=c1c2ccccc2[nH]c2ccc(F)cc12	29.64	223
O=c1c2c([nH]c3ccccc13)CCCCCCCCCC2	25.15	99
Cc1ccc(Nc2cc(C)nc(NCc3ccccc3)n2)c(C)c1	89.14	1300
CC(Oc1ccc(Cl)cc1Cl)c1nc(-c2ccc(NC(=O)c3ccco3)cc2)no1 (stereo not given)	28.18	154
COc1cc(C(=O)N2N=C(c3c(-c4ccccc4)c4cc(Br)ccc4[nH]c3=O)CC2c2cccc([N+](=O)[O-])c2)cc(OC)c1OC (stereo not given)	29.43	435
CC(C)(C)OC(=O)N1CCC(c2c(C(=O)Nc3cccc(C(F)(F)F)c3)cnn2-c2ccc(F)cc2F)CC1		3120
CN1C(=O)N(C)C(NNC(N)=S)C1NNC(N)=S (stereo not given)	117.53	15
CC1(C)C2CCC(C2)C1(C)NC(=S)NN=Cc1ccccn1 (stereo not given)	28.29	17.4
c1ccc(-c2ccc(-c3ccccn3)nc2)nc1	22.34	39.4
CCCN(C(=O)Nc1c(C(C)C)cccc1C(C)C)C(CC)c1nc2ccccc2c(=O)n1-c1cccc(C)c1 (stereo not given)		6300
O=C1c2ccccc2-n2c1nc1ccccc1c2=O [TRYPTANTHRIN]	89.55	225
Cc1cccc(-c2cc3nc(C)c(C)c(O)n3n2)c1	67.43	1100
CCCN(CCC)[P+](CCC)(c1ccc([P+](CCC)(N(CCC)CCC)N(CCC)CCC)cc1)N(CCC)CCC	28.29	280
CC(=O)N(C)C1=C(N2CCOCC2)C(=O)c2ccccc2C1=O	38.72	229
CCCCCCN(C(=O)c1ccc(C(C)(C)C)cc1)C(CC)c1nc2ccccc2c(=O)n1-c1ccc(F)cc1 (stereo not given)		> 6910
Cc1nc([P+](c2ccccc2)(c2ccccc2)c2ccccc2)c(N2CCCCC2)o1	25.57	82.4
COc1ccc(Nc2cc(C)nc(NCc3ccccc3)n2)cc1	57.82	636
CCc1c(C)c(C#N)c2nc3ccccc3n2c1NCc1ccccc1	126.09	> 9600
Cl.Clc1cccc(Nc2nc(NCc3ccco3)c3ccccc3n2)c1	36.64	383
CC(C)(C)c1ccc(Oc2ccc(N3C(=O)C4CC=CCC4C3=O)cc2)cc1 (stereo not given)	180.99	> 10000
O=c1c2ccccc2[nH]c2ccc(I)cc12	24.95	105
CCOc1ccc(N(C(=O)C2COc3ccccc3O2)C(C(=O)NC2CCCCC2)c2cn(C)nc2C)cc1 (stereo not given)	191.42	> 10000
CSc1nnc(-c2cccc([N+](=O)[O-])c2)n1Cc1ccccc1	97.38	2510
OC1=C2C(=Nc3ccccc3SC2c2cccs2)c2ccccc21 (stereo not given)	25.89	90.4

Structure (SMILES)	Schizont size [um]	IC50 [nM]
CCN(CC)CCCN(Cc1cc2cc(OC)c(OC)cc2[nH]c1=O)C(=S)Nc1cccc(Cl)c1	60.54	162
CCCN(CCC)CCCNc1ccc(C(=O)Nc2ccc(C)c(F)c2)cc1[N+](=O)[O-]	83.5	646
OC(CNC1CCCCC1)Cn1c2ccccc2c2ccccc21 (stereo not given)	143.41	3920
Br.Cc1ccnc(Nc2nc(-c3ccccn3)cs2)c1	19.21	95.6
Cc1nc([P+](c2ccccc2)(c2ccccc2)c2ccccc2)c(SCc2ccccc2)o1.[O-][Cl+3]([O-])([O-])[O-]	31.83	33.5
CN1CCN(c2ccc(Nc3c4ccccc4nc4ccccc34)cc2)CC1	45.82	547
Cc1cc(OC(C)C(=O)N2CCc3ccccc32)ccc1Cl (stereo not given)	59.6	776
COc1cccc(NC(=O)Cn2c(C)c(C#N)c3ccccc32)c1	134.12	> 9960
CCCCc1c(C)nc2ccc(Br)cc2c1O	25.99	64.7
CCCCN(CCCC)[P+](N(CCCC)CCCC)(N(CCCC)CCCC)N(CCCC)CCCC	24.32	11.5
COC(=O)c1c(-c2c(Cl)cccc2Cl)noc1NC(=O)NN1CCCCC1	75.67	647
CN(C)CCCN(Cc1cc2cc3c(cc2[nH]c1=O)OCO3)C(=S)Nc1cccc(Cl)c1	60.22	818
Cc1cn2c3ccccc3n(CCN3CCCC3)c2n1	126.09	1070
CC(=O)Nc1nc(C)c(-c2csc(Nc3ccc(C)cc3)n2)s1	104.48	1890
O=C(c1ccc2nc(N3CCCCC3)sc2c1)N1CCN(Cc2ccc3c(c2)OCO3)CC1	168.67	> 9220
Cc1ccc2[nH]c(C)c(Br)c(=O)c2c1	29.96	252
Cc1nc2c(C)cccc2c(O)c1CC=C(Cl)Cl	31.21	169
O=C(O)c1c[nH]c2cc(N3CCCCCC3)c(F)cc2c1=O	224.51	> 10000
CCC(C)(C)c1ccc(OCCOCC[n+]2ccccc2)c(C(C)(C)CC)c1.[Cl-]	13.88	96.2
CCOC(=O)C1=C(C)NC2=C(C(=O)C(C(=O)OCC)C(c3ccccc3OC)C2)C1c1cc(OC)c(OC)c(OC)c1 (stereo not given)	103.54	509
COc1ccc2sc(Nc3nc(-c4ccccn4)cs3)nc2c1	28.91	159
Clc1ccccc1-c1nc([P+](c2ccccc2)(c2ccccc2)c2ccccc2)c(N2CCOCC2)o1	20.56	95.6
COc1ccc2c(C)nc(Nc3nc(C)cc(-c4ccccc4)n3)nc2c1	170.24	6660
Cc1ccc(OCC(=O)Nc2cccc(-c3nc4ncccc4o3)c2)cc1C	160.01	> 10000

Structure (SMILES)	Schizont size [um]	IC50 [nM]
CC1(C)N=C(N)N=C(N)N1c1ccccc1.Cl	37.05	100
O=[N+]([O-])c1cc(C(F)(F)F)ccc1N1CCCN(C(=S)Nc2ccccc2)CC1	93.73	2230
CC[n+]1c(/C=C/C=C2\N(C)c3ccccc3C2(C)C)n(-c2ccccc2)c2cc(Cl)ccc21	12.53	13.6
Cl.OCCNc1nc(Nc2ccccc2)nc2ccccc12	62.1	47.9
COC(=O)C1=C(C)NC2=C(C(=O)CC(c3ccccc3Cl)C2)C1c1ccc([N+](=O)[O-])cc1 (stereo not given)	61.06	842
Oc1c2c(nc3cc(-c4ccc(Br)cc4)nn13)CCCC2		499
Cc1ncc(CCCCN(C)C)c2c1[nH]c1ccccc12	132.56	2770
CCNC(=O)C1CCN(c2cccc3c2C(=O)N(C2CCCCCCC2)C3=O)CC1	30.48	269
O=C(O)Cn1cnc2nc3n(c2c1=O)CCC3	183.18	> 770
O=C1N(Cc2cc3ccccc3s2)CC2CN(Cc3ccsc3)CCN12 (stereo not given)		25.5
Cc1ccc(C2Sc3ccccc3NC3=C2C(=O)c2ccccc23)cc1 (stereo not given)	27.03	278
CC(C)c1nc(N2CCN(C(=O)Nc3ccccc3)CC2)c(C#N)c2c1COC(C)(C)C2	82.25	1020
CC(C)CC(N)C(=O)N1CCn2c(nc(-c3ccccc3)c2Nc2ccc3c(c2)OCO3)C1 (stereo not given)		186
Nc1ccc(-c2nc3cc(Oc4ccc(Oc5ccc6[nH]c(-c7ccc(N)cc7)nc6c5)cc4)ccc3[nH]2)cc1	116.48	319
Cc1ccc2nc3nc4c(C)cccc4c(N)c3cc2c1	22.23	47.4
CCCCCc1ccc(OCCCC[n+]2cccc(C)c2)c(CCCCC)c1.[Cl-]	23.48	34.6
CCCCc1c(C)nc2c(OC)cccc2c1O	42.59	561
CCCCCCCc1cc(O)c2c3c(c(=O)oc2c1)CCC(C)C3 (stereo not given)	31.52	247
Cc1ccc(-c2cc3nc4c(c(O)n3n2)CCCC4)cc1	26.41	75.3
CC(=O)Nc1cccc(-c2cncc(-c3ccc(C(=O)O)cc3)n2)c1		> 10000
CCOC(=O)c1cnc2ccc(C(C)C)cc2c1O	31.42	352
Oc1cccc2ccc(Nc3ccccn3)nc12	30.16	142
OC1=C2C(=Nc3ccccc3SC2c2ccccc2)c2ccccc21 (stereo not given)	28.39	93.7
